The M2OR odorant receptor database
Positions count from the first letter of the chain named.

Tests used:
Settings in all cases: stereoisomer not certain
OR2F1 = test system: OR2F1
In short: (§1)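 Whether a receptor–molecule pair is responsive (active) rests on the original authors' judgment that its measured signal was statistically different from baseline. Pairs without that judgment are non-responsive (inactive). Sources used varied assay methods, commonly transient luciferase assays in mammalian cell lines.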

OR2F1 (Homo sapiens) = target: T1, OR2F1 (Homo sapiens) (UniProt Q13607)
T1 sequence (whole entry): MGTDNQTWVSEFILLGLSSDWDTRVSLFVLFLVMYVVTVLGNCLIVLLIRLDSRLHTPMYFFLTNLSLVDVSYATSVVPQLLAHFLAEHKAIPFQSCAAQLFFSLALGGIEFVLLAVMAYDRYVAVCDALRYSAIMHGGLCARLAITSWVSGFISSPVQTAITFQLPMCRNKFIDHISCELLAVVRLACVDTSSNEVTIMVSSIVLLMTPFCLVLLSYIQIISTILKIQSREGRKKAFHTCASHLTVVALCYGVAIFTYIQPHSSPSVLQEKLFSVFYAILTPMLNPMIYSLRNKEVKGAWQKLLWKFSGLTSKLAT
In short: as §1

OR2F2 (Homo sapiens) = target: T2, OR2F2 (Homo sapiens) (UniProt O95006)
T2 sequence (whole entry): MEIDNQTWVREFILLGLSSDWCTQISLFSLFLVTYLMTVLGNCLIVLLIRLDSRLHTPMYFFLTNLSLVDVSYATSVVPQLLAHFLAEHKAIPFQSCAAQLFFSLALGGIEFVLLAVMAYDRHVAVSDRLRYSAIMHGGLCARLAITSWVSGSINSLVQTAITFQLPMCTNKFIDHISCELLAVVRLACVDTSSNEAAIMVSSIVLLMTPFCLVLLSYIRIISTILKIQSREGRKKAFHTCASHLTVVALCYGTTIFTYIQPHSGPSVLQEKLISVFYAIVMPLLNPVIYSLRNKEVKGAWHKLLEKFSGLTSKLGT
In short: as §1

OR2G2 (Homo sapiens) = target: T3, OR2G2 (Homo sapiens) (UniProt Q8NGZ5)
T3 sequence (whole entry): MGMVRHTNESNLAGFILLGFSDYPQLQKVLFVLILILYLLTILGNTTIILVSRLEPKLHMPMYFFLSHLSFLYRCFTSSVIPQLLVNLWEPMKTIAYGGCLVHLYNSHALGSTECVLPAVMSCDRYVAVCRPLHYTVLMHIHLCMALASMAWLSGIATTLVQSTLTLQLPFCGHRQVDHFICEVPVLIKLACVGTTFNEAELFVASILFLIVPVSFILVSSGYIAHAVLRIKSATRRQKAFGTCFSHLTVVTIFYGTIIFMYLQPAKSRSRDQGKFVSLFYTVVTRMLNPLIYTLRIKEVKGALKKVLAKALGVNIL
In short: as §1

OR2G3 (Homo sapiens) = target: T4, OR2G3 (Homo sapiens) (UniProt Q8NGZ4)
T4 sequence (whole entry): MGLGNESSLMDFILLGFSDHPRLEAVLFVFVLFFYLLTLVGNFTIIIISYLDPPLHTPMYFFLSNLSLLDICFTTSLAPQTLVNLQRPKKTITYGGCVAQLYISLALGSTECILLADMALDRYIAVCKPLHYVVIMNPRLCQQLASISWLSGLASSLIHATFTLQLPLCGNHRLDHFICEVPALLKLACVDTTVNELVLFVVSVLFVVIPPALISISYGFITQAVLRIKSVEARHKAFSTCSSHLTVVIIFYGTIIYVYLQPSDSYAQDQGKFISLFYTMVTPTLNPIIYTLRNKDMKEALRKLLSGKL
In short: as §1

OR2G6 (Homo sapiens) = target: T5, OR2G6 (Homo sapiens) (UniProt Q5TZ20)
T5 sequence (whole entry): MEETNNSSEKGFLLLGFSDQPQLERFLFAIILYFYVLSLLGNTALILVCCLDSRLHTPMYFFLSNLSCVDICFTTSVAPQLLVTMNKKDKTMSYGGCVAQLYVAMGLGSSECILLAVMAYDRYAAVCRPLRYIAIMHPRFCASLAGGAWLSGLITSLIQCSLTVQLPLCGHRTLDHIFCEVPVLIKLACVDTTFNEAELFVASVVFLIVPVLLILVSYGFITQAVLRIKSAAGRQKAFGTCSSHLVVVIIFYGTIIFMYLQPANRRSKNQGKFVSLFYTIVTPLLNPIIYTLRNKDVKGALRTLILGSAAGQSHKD
In short: as §1

OR2H1 (Homo sapiens) = target: T6, OR2H1 (Homo sapiens) (UniProt Q9GZK4)
T6 sequence (whole entry): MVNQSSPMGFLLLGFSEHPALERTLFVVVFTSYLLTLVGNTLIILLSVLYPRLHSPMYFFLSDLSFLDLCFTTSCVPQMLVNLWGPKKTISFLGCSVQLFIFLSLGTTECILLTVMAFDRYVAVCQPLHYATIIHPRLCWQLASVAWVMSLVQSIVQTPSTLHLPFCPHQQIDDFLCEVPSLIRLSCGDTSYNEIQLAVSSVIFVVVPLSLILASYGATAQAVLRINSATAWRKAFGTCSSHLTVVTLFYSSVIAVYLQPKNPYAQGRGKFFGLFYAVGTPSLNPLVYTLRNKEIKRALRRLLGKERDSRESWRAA
In short: as §1

OR2H2 (Homo sapiens) = target: T7, OR2H2 (Homo sapiens) (UniProt O95918)
T7 sequence (whole entry): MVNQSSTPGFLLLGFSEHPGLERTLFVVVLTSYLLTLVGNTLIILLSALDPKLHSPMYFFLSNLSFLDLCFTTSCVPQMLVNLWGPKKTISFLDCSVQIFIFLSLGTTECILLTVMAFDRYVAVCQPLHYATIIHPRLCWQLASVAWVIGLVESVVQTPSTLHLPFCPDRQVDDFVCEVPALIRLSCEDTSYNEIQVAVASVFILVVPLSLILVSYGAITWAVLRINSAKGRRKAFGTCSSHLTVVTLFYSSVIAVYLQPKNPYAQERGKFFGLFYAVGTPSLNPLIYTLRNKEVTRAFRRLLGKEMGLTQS
In short: as §1

OR2G2 L167P R236G = test system: T8, OR2G2 L167P R236G
T8 sequence (whole entry): T3 sequence (whole entry) with L167P, R236G
In short: as §1

OR2G3 I289V = test system: T9, OR2G3 I289V
T9 sequence (whole entry): T4 sequence (whole entry) with I289V
In short: as §1
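Further: active if original authors judged signal statistically different from baseline.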

OR2F1, sequence (as listed by the source): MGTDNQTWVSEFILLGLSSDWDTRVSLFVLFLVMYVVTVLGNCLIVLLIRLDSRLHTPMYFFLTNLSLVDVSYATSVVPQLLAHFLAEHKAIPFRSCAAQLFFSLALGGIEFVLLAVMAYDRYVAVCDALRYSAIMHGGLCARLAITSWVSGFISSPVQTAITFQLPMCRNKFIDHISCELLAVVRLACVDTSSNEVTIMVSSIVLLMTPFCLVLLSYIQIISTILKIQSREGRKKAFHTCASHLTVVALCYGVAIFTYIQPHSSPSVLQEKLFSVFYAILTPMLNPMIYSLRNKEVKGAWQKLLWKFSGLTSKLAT

Structure (SMILES) | odorant receptor agonist call (OR2F1) | odorant receptor agonist call (OR2F1 (Homo sapiens)) | odorant receptor agonist call (OR2F2 (Homo sapiens)) | odorant receptor agonist call (OR2G2 (Homo sapiens)) | odorant receptor agonist call (OR2G3 (Homo sapiens)) | odorant receptor agonist call (OR2G6 (Homo sapiens)) | odorant receptor agonist call (OR2H1 (Homo sapiens)) | odorant receptor agonist call (OR2H2 (Homo sapiens)) | odorant receptor agonist call (OR2G2 L167P R236G) | odorant receptor agonist call (OR2G3 I289V)
O=C([O-])C[SH2+] | inactive | – | – | – | – | – | – | – | – | –
CCCCCC(=O)C(C)C(C)=O (stereo unspecified) | – | inactive | inactive | inactive | inactive | inactive | inactive | inactive | – | –
CCC=C(C)C(O)CCCCC (stereo unspecified) | – | – | – | inactive | – | – | – | – | – | –
CCC(S)C(C)CO (stereo unspecified) | – | inactive | inactive | inactive | inactive | inactive | inactive | inactive | – | –
CC=CC(=O)C1C(C)=CCCC1(C)C (stereo unspecified) | – | – | – | active | – | – | – | – | – | –
CCCCCC(S)C(C)CO (stereo unspecified) | – | inactive | inactive | inactive | inactive | inactive | inactive | inactive | – | –
CCCCCC1C(=O)CCC1CC(=O)OC (stereo unspecified) | – | – | – | inactive | – | – | – | – | – | –
CC(=O)c1c(C)c([N+](=O)[O-])c(C(C)(C)C)c([N+](=O)[O-])c1C | – | inactive | inactive | inactive | inactive | inactive | inactive | inactive | – | –
CC1=C(O)C(=O)OC1C (stereo unspecified) | – | inactive | inactive | inactive | inactive | inactive | inactive | inactive | inactive | inactive
CCCCC(S)C(C)CO (stereo unspecified) | – | inactive | inactive | inactive | inactive | inactive | inactive | inactive | – | –
CC1CCCCCCCCCCCCC(=O)C1 (stereo unspecified) | – | inactive | inactive | inactive | inactive | inactive | inactive | inactive | – | –
CCCCCCC=CCCC=O | – | inactive | inactive | inactive | inactive | inactive | inactive | inactive | inactive | inactive
CC(CO)CS (stereo unspecified) | – | inactive | inactive | inactive | inactive | inactive | inactive | inactive | – | –
CC(=O)OCc1ccccc1 | – | – | – | inactive | – | – | – | – | – | –
CC1=NC(C)C(C)S1 (stereo unspecified) | – | inactive | inactive | inactive | inactive | inactive | inactive | inactive | inactive | inactive
CCCC(S)CCOC(C)=O (stereo unspecified) | – | inactive | inactive | inactive | inactive | inactive | inactive | inactive | inactive | inactive
CCC1OC(=O)C(O)=C1C (stereo unspecified) | – | inactive | inactive | inactive | inactive | inactive | inactive | inactive | inactive | inactive
Cc1cnc(C)c(C)n1 | – | inactive | inactive | inactive | inactive | inactive | inactive | inactive | inactive | inactive
CCCCC1CCC(=O)O1 (stereo unspecified) | – | – | – | inactive | – | – | – | – | – | –
CC1=C(O)C(=O)C(C)O1 (stereo unspecified) | – | inactive | inactive | inactive | inactive | inactive | inactive | inactive | inactive | inactive
C=CC(C)(CCC=C(C)C)OC(C)=O (stereo unspecified) | – | – | – | inactive | – | – | – | – | – | –
CCC1OC(C)=C(O)C1=O (stereo unspecified) | – | inactive | inactive | inactive | inactive | inactive | inactive | inactive | inactive | inactive
COc1ccc(C)cc1 | – | – | – | inactive | – | – | – | – | – | –
CCOC(=O)CC1(C)OCCO1 | – | – | – | inactive | – | – | – | – | – | –
COC1CC2CC1C1CC(C=O)CC21 (stereo unspecified) | – | – | – | inactive | – | – | – | – | – | –
